Compound activity as filed in PubChem BioAssay.
Rows were chosen to be rich in hits. Some 3.5% of all compounds tested hit in one or more screens of this group.
RGS4 pot: potentiators or activators of RGS4. HEK293 M3R/inducible RGS4, carbachol calcium flux Fluo4; stronger effect = lower value. B-score at 10 µM. hit rate 0.92% among 310,000. AID 463111;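 active = B-score of the integrated calcium signal more than 4 SD below the library mean, with starting fluorescence not abnormally high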;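 also: negative B-score means reduced calcium response which marks RGS4 activation or potentiation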
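test system = M3R-expressing HEK293 line, RGS4 induced by doxycycline | probe or stimulus = carbachol at ECmax as muscarinic agonist stimulus | timing = dye loading 30 min 37 °C, buffer rest 30 min RT | signal = calcium dye Fluo4 fluorescence | evaluation = B score from integrated fluorescence ratio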
MrgX1 antag: blocks BAM8-22 activation of human MrgX1 receptor. Q96LB2. B-score at 10 µM. hit rate 1.3% among 310,000. MRGX1-HEK293 calcium flux, Fluo-4, BAM8-22 antagonism; stronger effect = lower value;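 active = calcium-response B-score plate-corrected more than 3 library SD below zero, starting fluorescence within 5 deviations, no agonist response on first addition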;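 also: peak minus trough fluorescence over baseline after final BAM8-22 challenge near maximal dose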
Target sequence (Q96LB2 whole entry, looked up): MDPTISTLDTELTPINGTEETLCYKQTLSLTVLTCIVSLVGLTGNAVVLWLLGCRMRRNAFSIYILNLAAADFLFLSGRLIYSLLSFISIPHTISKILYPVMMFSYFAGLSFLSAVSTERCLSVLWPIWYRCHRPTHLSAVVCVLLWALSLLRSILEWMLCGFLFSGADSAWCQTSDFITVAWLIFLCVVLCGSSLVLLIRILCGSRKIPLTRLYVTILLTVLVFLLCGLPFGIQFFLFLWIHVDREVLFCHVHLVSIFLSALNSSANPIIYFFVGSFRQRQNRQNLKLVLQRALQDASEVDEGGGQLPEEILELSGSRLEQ
MrgX1 PAM: human MrgX1 positive allosteric modulation, primary screen; Q96LB2; MrgX1-HEK293, Fluo-4 calcium flux, FDSS; stronger effect = higher value; B-score at 10 µM; hit rate 0.63% among 310,000; AID 588675;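 active = plate-corrected calcium response at least 3 library SD above typical, normal starting fluorescence, not activating the receptor alone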;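 also: compound read alongside a low EC10 to EC30 dose of BAM8-22 agonist; peak minus trough fluorescence over baseline measured at the second addition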
MrgX1 agonist: activates human MrgX1 receptor signaling | Q96LB2 | MrgX1-HEK293 cells, Fluo-4 calcium fluorescence, agonist mode; stronger effect = higher value | B-score at 10 µM | hit rate 0.44% among 310,000;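 active = calcium response B-score plate-corrected fluorescence ratio at least 3 library SD, with starting fluorescence B-score inside 5 SD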
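times = overnight plating, then 30 min 37 °C plus 30 min room-temperature dye loading | assay system = stable human MrgX1 HEK293 cell line | input = fifteen thousand cells per well | signal = kinetic calcium dye fluorescence, Fluo-4 NW | dosing = compound delivered in addition one of three | read-out = B-scored fluorescence response ratio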
RGS4 inh: inhibitors of human RGS4; P49798; HEK293 M3R/RGS4 inducible, Fluo-4 calcium flux; stronger effect = higher value; triggered by carbachol at its EC20; B-score at 10 µM; hit rate 0.45% among 310,000; AID 463165;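 active = B-score, a plate-corrected calcium signal, over three deviations above library mean, with baseline fluorescence within five deviations of library mean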;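 also: RGS4 expression induced by doxycycline in cells with stable M3 receptor; B-score is computed from the integrated fluorescence ratio over baseline after carbachol; higher B-score means a larger calcium signal and so more RGS4 inhibition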
Target sequence (P49798 whole entry, looked up): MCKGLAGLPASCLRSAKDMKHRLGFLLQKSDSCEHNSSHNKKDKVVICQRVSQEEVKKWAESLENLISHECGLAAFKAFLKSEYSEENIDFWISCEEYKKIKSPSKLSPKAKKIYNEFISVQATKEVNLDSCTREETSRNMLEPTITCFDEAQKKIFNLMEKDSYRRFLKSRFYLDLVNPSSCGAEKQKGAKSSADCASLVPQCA
RGS4 block valid: RGS4 inhibitor validation; shares compounds with RGS4 inh; HEK293 M3R/RGS4, carbachol calcium Fluo-4 fluorescence; carbachol added at its EC20; 0 = buffer wells, 100 = carbachol control; calcium response, % at 10 µM; hit rate 65% among 1,700; AID 492999;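 active = duplicate-averaged calcium response above the buffer-only control mean plus 5 SD of those controls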;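 also: integrated fluorescence ratio F max minus min over baseline F0; higher response in RGS4-induced cells means RGS4 inhibition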
M3R Ca ctr: non-induced cell nonspecific activity of RGS4 inhibitors | shares compounds with RGS4 inh | HEK293 M3R non-induced, carbachol calcium Fluo-4; submaximal (EC20) carbachol stimulus; buffer wells 0%, carbachol control wells 100% | activity (percent), % at 10 µM | hit rate 20% among 1,900 | AID 493000; call rule not given here;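 also: RGS4 induction absent so cells express M3R without RGS4; higher means more calcium signal and flags a non-specific hit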
RGS4 inh ctr2: second counter-screen for RGS4 inhibitors: non-induced cells without carbachol | shares compounds with RGS4 inh | HEK293 M3R/RGS4 non-induced, Fluo-4 calcium, no carbachol; normalised: buffer wells 0%, carbachol wells 100% | calcium response (agonist-mode artifact), % at 10 µM | hit rate 22% among 1,900;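 active = duplicate-averaged calcium rise in uninduced cells above buffer wells' mean plus 5 SD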
Numbers without * were called inactive; i = inactive; x = no result shown.

SMILES | RGS4 pot | MrgX1 antag | MrgX1 PAM | MrgX1 agonist | RGS4 inh | RGS4 block valid | M3R Ca ctr | RGS4 inh ctr2
O=C(CCCOc1ccc(Cl)cc1)NC1CCCCC1 | i | i | i | i | i | x | x | x
Cc1cc(O)c(C(=O)/C=C/c2cccc([N+](=O)[O-])c2)c(=O)o1 | i | i | i | i | 4.7* | 30%* | i | i
O=C(/C=C/NNC(=O)c1ccccc1)c1ccccc1 | i | i | i | i | i | x | i | i
CC1=NN(c2ccc(C)c(C)c2)C(=O)C1C(c1cccc(O)c1)C1C(=O)N(c2ccc(C)c(C)c2)N=C1C (centres undefined) | i | i | i | i | 15* | 14%* | i | i
Cc1ccc(C2=N/C(=C\c3cccc(F)c3)C(=O)O2)cc1 | i | i | i | i | i | x | x | x
O=C(Nc1ccc2c(c1)OCCO2)c1cccnc1Oc1ccc(Cl)cc1 | i | i | i | i | i | i | i | i
Nn1c(Nc2ccccc2)nc2sc3c(c2c1=O)CCCC3 | i | i | i | i | i | i | i | i
Nc1nc(Nc2cccc(F)c2)nc(NCCO)c1[N+](=O)[O-] | i | i | i | i | i | x | x | x
CC(C)(C)Cc1nnc(NC(=O)CSc2ccccc2)s1 | i | i | i | i | i | x | x | x
CC(=O)Oc1c(S(=O)(=O)c2ccc(C)cc2)c(C)nn1C(C)(C)C | i | i | i | i | i | x | x | x
O=C(/C=C/c1ccc([N+](=O)[O-])cc1)c1cccs1 | i | i | i | i | 12* | 8.0%* | 38%* | i
O=C(CC1Nc2ccccc2NC1=O)Nc1cc(Cl)cc(Cl)c1 (centres undefined) | i | i | i | i | 15* | 24%* | i | 18%*
Cc1cccc(NC(=O)C2CCN(S(=O)(=O)c3c(C)nn(C)c3C)CC2)n1 | i | i | i | i | i | x | x | x
COc1cc(C(C(=O)NC2CCCCC2)N(C(=O)Cc2c[nH]c3ccccc23)c2ccc(C)cc2)cc(OC)c1OC (centres undefined) | i | i | i | i | i | i | i | i
Cc1cccc(C2c3[nH]c4ccccc4c3CCN2C(=O)Cc2nc(-c3ccccc3)n[nH]2)n1 (centres undefined) | i | i | i | i | 5.7* | 10%* | i | i
Cc1ccc(OCC(=O)N/N=C/c2cn(C)c3ccccc23)cc1 | i | i | i | i | i | x | i | i
N#C/C(=C(/O)C(Cl)c1ccccc1)c1nc2ccccc2s1 (centres undefined) | i | i | i | i | 5.1* | 6.5%* | i | i
Cc1nc(NS(=O)(=O)c2ccccc2)sc1C(C)(C)C | i | i | i | i | i | x | x | x
O=S(=O)(/N=C(/Sc1ccccc1)c1ccccc1)c1ccccc1 | i | i | i | i | 13* | 16%* | i | 22%*
CCC1CN(C(=O)Nc2ccc(C)cc2)c2cc(C)ccc2O1 (centres undefined) | i | i | i | i | i | x | x | x
CCc1nnc(NC(=O)CN2C(=O)NC3(CC(C)CC(C)(C)C3)C2=O)s1 (centres undefined) | i | i | i | i | i | x | x | x
CCOc1ccc(-c2csc(NC(=O)c3ccco3)n2)cc1 | i | i | i | i | 5* | 5.0%* | i | i
Nc1nc(Nc2ccccc2F)sc1C(=O)c1ccccc1 | i | i | i | i | 6.5* | 28%* | i | i
C#CCOCCOCCOCCNc1nc(N2CCOCC2)nc(N2CCN(C(=O)CCCCCCCCCCNC(=O)[C@H]([C@@H](C)CC)n3cc(CCCCN=C(N)N)nn3)CC2)n1 | x | i | i | i | x | x | x | x
CCOc1ccc(-c2nnc(Nc3ccc(OC)c(C(=O)N4CCCCC4)c3)c3ccccc23)cc1 | i | i | i | i | i | i | i | i
SMILES | RGS4 pot | MrgX1 antag | MrgX1 PAM | MrgX1 agonist | RGS4 inh | RGS4 block valid | M3R Ca ctr | RGS4 inh ctr2
COc1ccc(N2CCN(C(CNC(=O)CC(C)(C)C)c3ccc4c(c3)OCO4)CC2)cc1 (centres undefined) | i | i | i | i | i | x | x | x
COc1nc(N)nc(NC(=O)c2cccs2)c1N=O | i | i | i | i | 8.1* | 16%* | i | i
COCC(=O)n1nc(-c2ccccc2)nc1NCc1ccc(N(C)C)cc1 | i | i | i | i | i | x | x | x
O=C(CSC1=NS(=O)(=O)c2ccccc21)Nc1ccccc1 | i | i | i | i | 9.4* | 25%* | i | i
CCN1C(=O)/C(=C2\SC(=S)N(NC(=O)c3cccnc3)C2=O)c2ccccc21 | i | i | i | i | i | x | x | x
O=C(Nc1ccc2ccccc2c1)C(=O)C1C(=O)Nc2ccccc21 (centres undefined) | i | i | 6.9* | i | 8.1* | 12%* | i | i
COc1ccccc1NC(=O)c1csc2c1CCCC2 | i | i | i | i | i | x | x | x
O=c1/c(=C/c2ccccn2)sc2nc3ccccc3n12 | x | i | i | i | x | x | x | x
CC(CCc1ccc(O)cc1)NCc1ccc(Br)cc1 (centres undefined) | i | i | i | i | i | x | x | x
CC1CC(C)(C)NC(=S)N1CC(=O)N1CCN(Cc2ccc3c(c2)OCO3)CC1 (centres undefined) | i | i | i | i | i | x | x | x
COc1cc(/C=N/N2CCCCC2)cc([N+](=O)[O-])c1O | i | i | i | i | i | x | x | x
CC(=O)c1ccc(NC(=O)Cn2nc(C)c([N+](=O)[O-])c2C)cc1 | i | i | i | i | i | x | x | x
O=C(COC(=O)c1ccc(CNS(=O)(=O)c2ccc(F)c(Cl)c2)cc1)NC1CCCCCCC1 | i | i | i | i | i | x | x | x
CCOc1ccc(C(=O)Nc2nnc(NC(=S)Nc3ccccc3)s2)cc1 | i | i | i | i | 4.9* | 10%* | i | i
c1ccc(Cn2nnc3ccccc32)cc1 | i | i | i | i | i | x | x | x
CNC(=S)N1N=C(c2ccc(Br)cc2)CC1c1ccc(Br)cc1 (centres undefined) | i | i | i | i | i | x | x | x
O=C(/C=C/c1cccnc1)c1ccc(F)c(F)c1 | i | i | i | i | 21* | 27%* | 46%* | i
